Assay results: ChEMBL document CHEMBL1143745, “Utility of 6-amino-2-thiouracil as a precursor for the synthesis of bioactive pyrimidine derivatives” (2007)

How the values were obtained:
Staphylococcus aureus = assay: Antimicrobial activity against Staphylococcus aureus; format: functional
How it was run: (§1)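 Disk diffusion. A sterile filter-paper disk saturated with a measured quantity of sample is placed on agar heavily seeded with a spore suspension of the test organism. Bacteria are grown on nutrient agar and fungi on Dox's medium. The diameter of the clear inhibition zone around the disk is taken as the inhibitory measure. Ampicillin is the antibacterial reference and nystatin the antifungal reference.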

Enterococcus faecalis = assay: Antimicrobial activity against Streptococcus faecalis; format: functional; how it was run: as §1
HepG2 [1] = assay: Cytotoxicity against HEPG2 cells assessed as surviving fraction at 5 ug/ml after 48 hrs by ELISA; format: functional, Homo sapiens
How it was run: (§2)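 SRB assay in human liver carcinoma HEPG2 or lung carcinoma H460 cells. Cells are seeded at 10⁴ per well and allowed to attach for 24 h. Compound is added at 0, 1, 2.5, 5 and 10 µg/ml, in triplicate wells per dose, for 48 h continuous exposure at 37 °C in 5% CO₂. Cells are then fixed and stained with sulforhodamine B. Bound dye is recovered in Tris-EDTA and read on an ELISA reader. Surviving fraction is plotted against concentration. Cisplatin is the positive control.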

HepG2 [2] = assay: Cytotoxicity against HEPG2 cells assessed as surviving fraction at 10 ug/ml after 48 hrs by ELISA; format: functional, Homo sapiens; how it was run: as §2
Saccharomyces cerevisiae = assay: Antimicrobial activity against Saccharomyces cerevisiae; format: functional; how it was run: as §1
NCI-H460 [3] = assay: Cytotoxicity against human H460 cells assessed as surviving fraction at 5 ug/ml after 48 hrs by ELISA; format: functional; how it was run: as §2
HepG2 [4] = assay: Cytotoxicity against HEPG2 cells assessed as surviving fraction at 2.5 ug/ml after 48 hrs by ELISA; format: functional, Homo sapiens; how it was run: as §2
Bacillus subtilis = assay: Antimicrobial activity against Bacillus subtilis; format: functional; how it was run: as §1
NCI-H460 [5] = assay: Cytotoxicity against human H460 cells assessed as surviving fraction at 10 ug/ml after 48 hrs by ELISA; format: functional; how it was run: as §2
HepG2 [6] = assay: Cytotoxicity against HEPG2 cells assessed as surviving fraction at 1 ug/ml after 48 hrs by ELISA; format: functional, Homo sapiens; how it was run: as §2
NCI-H460 [7] = assay: Cytotoxicity against human H460 cells assessed as surviving fraction at 2.5 ug/ml after 48 hrs by ELISA; format: functional; how it was run: as §2
Candida albicans = assay: Antimicrobial activity against Candida albicans; format: functional; how it was run: as §1
Neisseria gonorrhoeae = assay: Antimicrobial activity against Neisseria gonorrhoeae; format: functional; how it was run: as §1
Pseudomonas aeruginosa = assay: Antimicrobial activity against Pseudomonas aeruginosa; format: functional; how it was run: as §1
Escherichia coli = assay: Antimicrobial activity against Escherichia coli; format: functional; how it was run: as §1
NCI-H460 [8] = assay: Cytotoxicity against human H460 cells assessed as surviving fraction at 1 ug/ml after 48 hrs by ELISA; format: functional; how it was run: as §2

CCOC(=O)c1c(-c2ccccc2)nc2[nH]c(=S)[nH]c(=O)c2c1C(=O)OCC
inhibition zone (IZ) (Staphylococcus aureus): 12 mm | inhibition zone (IZ) (Enterococcus faecalis): 12 mm | Activity (HepG2 [1]): 0.841 | Activity (HepG2 [2]): 0.805 | inhibition zone (IZ) (Saccharomyces cerevisiae): 11 mm | Activity (NCI-H460 [3]): 0.771 | Activity (HepG2 [4]): 0.914 | inhibition zone (IZ) (Bacillus subtilis): 12 mm | Activity (NCI-H460 [5]): 0.72 | Activity (HepG2 [6]): 0.968 | Activity (NCI-H460 [7]): 0.827 | inhibition zone (IZ) (Candida albicans): 12 mm | inhibition zone (IZ) (Neisseria gonorrhoeae): 13 mm | inhibition zone (IZ) (Pseudomonas aeruginosa): 13 mm | inhibition zone (IZ) (Escherichia coli): 11 mm | Activity (NCI-H460 [8]): 0.855

N#Cc1cc(-c2ccccc2)nc2[nH]c(=S)[nH]c(=O)c12
inhibition zone (IZ) (Staphylococcus aureus): 11 mm | inhibition zone (IZ) (Enterococcus faecalis): 12 mm | inhibition zone (IZ) (Saccharomyces cerevisiae): 12 mm | inhibition zone (IZ) (Bacillus subtilis): 11 mm | inhibition zone (IZ) (Candida albicans): 12 mm | inhibition zone (IZ) (Neisseria gonorrhoeae): 12 mm | inhibition zone (IZ) (Pseudomonas aeruginosa): 11 mm | inhibition zone (IZ) (Escherichia coli): 12 mm

COC(=O)c1c(-c2ccccc2)nc2[nH]c(=S)[nH]c(=O)c2c1C(=O)OC
inhibition zone (IZ) (Staphylococcus aureus): 16 mm | inhibition zone (IZ) (Enterococcus faecalis): 15 mm | inhibition zone (IZ) (Saccharomyces cerevisiae): 16 mm | inhibition zone (IZ) (Bacillus subtilis): 16 mm | inhibition zone (IZ) (Candida albicans): 15 mm | inhibition zone (IZ) (Neisseria gonorrhoeae): 15 mm | inhibition zone (IZ) (Pseudomonas aeruginosa): 16 mm | inhibition zone (IZ) (Escherichia coli): 16 mm

COc1ccc(-c2cc(C#N)c3c(=O)[nH]c(=S)[nH]c3n2)cc1
Activity (HepG2 [1]): 0.941 | Activity (HepG2 [2]): 0.914 | Activity (NCI-H460 [3]): 0.836 | Activity (HepG2 [4]): 0.968 | Activity (NCI-H460 [5]): 0.808 | Activity (HepG2 [6]): 1.046 | Activity (NCI-H460 [7]): 0.897 | Activity (NCI-H460 [8]): 0.948

CC1(C)S[C@@H]2[C@H](NC(=O)[C@H](N)c3ccccc3)C(=O)N2[C@H]1C(=O)O [AMPICILLIN]
inhibition zone (IZ) (Staphylococcus aureus): 20 mm | inhibition zone (IZ) (Enterococcus faecalis): 30 mm | inhibition zone (IZ) (Bacillus subtilis): 18 mm | inhibition zone (IZ) (Neisseria gonorrhoeae): 13 mm | inhibition zone (IZ) (Pseudomonas aeruginosa): 19 mm | inhibition zone (IZ) (Escherichia coli): 11 mm

COc1ccc(-c2cc(C(=O)c3cccs3)c3c(=O)[nH]c(=S)[nH]c3n2)cc1
inhibition zone (IZ) (Staphylococcus aureus): 11 mm | inhibition zone (IZ) (Enterococcus faecalis): 12 mm | inhibition zone (IZ) (Saccharomyces cerevisiae): 12 mm | inhibition zone (IZ) (Bacillus subtilis): 11 mm | inhibition zone (IZ) (Candida albicans): 12 mm | inhibition zone (IZ) (Neisseria gonorrhoeae): 14 mm | inhibition zone (IZ) (Pseudomonas aeruginosa): 11 mm | inhibition zone (IZ) (Escherichia coli): 12 mm

O=C(c1cccs1)c1cc(-c2ccccc2)nc2[nH]c(=S)[nH]c(=O)c12
inhibition zone (IZ) (Staphylococcus aureus): 12 mm | inhibition zone (IZ) (Enterococcus faecalis): 12 mm | Activity (HepG2 [1]): 0.905 | Activity (HepG2 [2]): 0.85 | inhibition zone (IZ) (Saccharomyces cerevisiae): 12 mm | Activity (NCI-H460 [3]): 0.808 | Activity (HepG2 [4]): 1.005 | inhibition zone (IZ) (Bacillus subtilis): 13 mm | Activity (NCI-H460 [5]): 0.641 | Activity (HepG2 [6]): 1.05 | Activity (NCI-H460 [7]): 0.869 | inhibition zone (IZ) (Candida albicans): 13 mm | inhibition zone (IZ) (Neisseria gonorrhoeae): 13 mm | inhibition zone (IZ) (Pseudomonas aeruginosa): 12 mm | inhibition zone (IZ) (Escherichia coli): 13 mm | Activity (NCI-H460 [8]): 0.943

NYSTATIN
inhibition zone (IZ) (Saccharomyces cerevisiae): 11 mm | inhibition zone (IZ) (Candida albicans): 12 mm

CCOC(=O)c1cc(-c2ccccc2)nc2[nH]c(=S)[nH]c(=O)c12
inhibition zone (IZ) (Staphylococcus aureus): 11 mm | inhibition zone (IZ) (Enterococcus faecalis): 11 mm | inhibition zone (IZ) (Saccharomyces cerevisiae): 12 mm | inhibition zone (IZ) (Bacillus subtilis): 11 mm | inhibition zone (IZ) (Candida albicans): 11 mm | inhibition zone (IZ) (Neisseria gonorrhoeae): 12 mm | inhibition zone (IZ) (Pseudomonas aeruginosa): 11 mm | inhibition zone (IZ) (Escherichia coli): 11 mm

COc1ccc(-c2cc(C(=O)c3ccco3)c3c(=O)[nH]c(=S)[nH]c3n2)cc1
inhibition zone (IZ) (Staphylococcus aureus): 11 mm | inhibition zone (IZ) (Enterococcus faecalis): 11 mm | inhibition zone (IZ) (Saccharomyces cerevisiae): 12 mm | inhibition zone (IZ) (Bacillus subtilis): 11 mm | inhibition zone (IZ) (Candida albicans): 11 mm | inhibition zone (IZ) (Neisseria gonorrhoeae): 12 mm | inhibition zone (IZ) (Pseudomonas aeruginosa): 11 mm | inhibition zone (IZ) (Escherichia coli): 11 mm

COC(=O)c1c(-c2ccc(OC)cc2)nc2[nH]c(=S)[nH]c(=O)c2c1C(=O)OC
inhibition zone (IZ) (Staphylococcus aureus): 15 mm | inhibition zone (IZ) (Enterococcus faecalis): 14 mm | Activity (HepG2 [1]): 0.786 | Activity (HepG2 [2]): 0.709 | inhibition zone (IZ) (Saccharomyces cerevisiae): 14 mm | Activity (NCI-H460 [3]): 0.808 | Activity (HepG2 [4]): 0.823 | inhibition zone (IZ) (Bacillus subtilis): 14 mm | Activity (NCI-H460 [5]): 0.743 | Activity (HepG2 [6]): 0.895 | Activity (NCI-H460 [7]): 0.887 | inhibition zone (IZ) (Candida albicans): 14 mm | inhibition zone (IZ) (Neisseria gonorrhoeae): 14 mm | inhibition zone (IZ) (Pseudomonas aeruginosa): 14 mm | inhibition zone (IZ) (Escherichia coli): 14 mm | Activity (NCI-H460 [8]): 0.962

O=C(c1ccc2ccccc2c1)c1cc(-c2ccccc2)nc2[nH]c(=S)[nH]c(=O)c12
inhibition zone (IZ) (Staphylococcus aureus): 11 mm | inhibition zone (IZ) (Enterococcus faecalis): 11 mm | inhibition zone (IZ) (Saccharomyces cerevisiae): 12 mm | inhibition zone (IZ) (Bacillus subtilis): 10 mm | inhibition zone (IZ) (Candida albicans): 10 mm | inhibition zone (IZ) (Neisseria gonorrhoeae): 12 mm | inhibition zone (IZ) (Pseudomonas aeruginosa): 11 mm | inhibition zone (IZ) (Escherichia coli): 10 mm

CCOC(=O)c1cc(-c2ccc(OC)cc2)nc2[nH]c(=S)[nH]c(=O)c12
Activity (HepG2 [1]): 0.977 | Activity (HepG2 [2]): 0.927 | Activity (NCI-H460 [3]): 0.776 | Activity (HepG2 [4]): 1 | Activity (NCI-H460 [5]): 0.646 | Activity (HepG2 [6]): 1.018 | Activity (NCI-H460 [7]): 0.915 | Activity (NCI-H460 [8]): 0.948
